Results: ChEMBL document CHEMBL1828545, “Synthesis and characterization of novel PUFA esters exhibiting potential anticancer activities: an in vitro study” (Eur J Med Chem, 2011)
Activity calls are given as the source filed them. The calls are words filed in the database; no cut-off is given here.

What was measured:
HepG2 [1] = test: Cytotoxicity against human HepG2 cells after 94 hrs by MTT assay; format: functional, cell-based; details: HepG2, 94 h
Summary of the method: (§1)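 Cells seeded at 5 x 10^5 cells/200 µl/well in 96-well plates, grown in medium with 5% FCS. After 24 h, compounds added at 0–15 µM, with ethanol as vehicle control. Incubated 94 h, then medium replaced. MTT (5 mg/ml) added for 2-3 h at 37 °C and dissolved in DMSO. A620 read in triplicate wells. IC50 taken from the concentration giving 50% loss of viability.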

MDA-MB-361 [2] = test: Cytotoxicity against human MDA-MB-361 cells after 94 hrs by MTT assay; format: functional, cell-based; details: MDA-MB-361, 94 h; summary of the method: as §1
SK-MEL-1 = test: Cytotoxicity against human SK-MEL-1 cells after 94 hrs by MTT assay; format: functional, cell-based; details: for IC50: SK-MEL-1, 94 h; summary of the method: as §1
A549 = test: Cytotoxicity against human A549 cells after 94 hrs by MTT assay; format: functional, cell-based; details: for IC50: A549, 94 h; summary of the method: as §1
HL-60 = test: Cytotoxicity against human HL60 cells after 94 hrs by MTT assay; format: functional, cell-based; details: for IC50: HL-60, 94 h; summary of the method: as §1
HepG2 [3] = test: Modulation of lipid peroxidation in human HepG2 cells assessed as malondialdehyde production after 24 hrs by thiobarbituric acid assay; format: functional, cell-based
Summary of the method: (§2)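 Cells exposed for 24 h to vehicle or to 25, 50 or 100 µM compound. Malondialdehyde measured spectrophotometrically by thiobarbituric acid assay and expressed as nmol MDA per 10^6 cells. Means ± SD of five experiments.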

HepG2 [4] = test: Induction of apoptosis in human HepG2 cells assessed as upregulation of cytochrome c expression at 15 uM after 24 hrs by Western blotting; format: functional
Summary of the method: (§3)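 Cells (1 × 10^7/well) grown 24 h in serum-free medium at 37 °C, then treated 24 h, with ethanol as control. Harvested by trypsin and lysed in TNN buffer (50 mM Tris-HCl pH 7.4, NP-40, protease inhibitors). Cytosolic fraction taken from a 10,000 g spin. Protein measured by BCA and equal amounts run on 10% SDS-PAGE. Blotted to nitrocellulose, probed with monoclonal antibodies plus a β-actin reprobe, detected by ECL. Densitometry as mean of triplicates.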

HepG2 [5] = test: Induction of apoptosis in human HepG2 cells assessed as upregulation of caspase 3 expression at 15 uM after 24 hrs by Western blotting; format: functional, cell-based; summary of the method: as §3
HFL1 = test: Cytotoxicity against human HFL1 cells after 94 hrs by MTT assay; format: cell-based; details: hfl1, 94 h; summary of the method: as §1
MDA-MB-361 [6] = test: Modulation of lipid peroxidation in human MDA-MB-361 cells assessed as malondialdehyde production assessed per 10^6 cells at 25 to 100 uM after 24 hrs by thiobarbituric acid assay; format: functional; summary of the method: as §2
MDA-MB-361 [7] = test: Induction of apoptosis in human MDA-MB-361 cells assessed as upregulation of cytochrome c expression at 15 uM after 24 hrs by Western blotting; format: functional; summary of the method: as §3
MDA-MB-361 [8] = test: Induction of apoptosis in human MDA-MB-361 cells assessed as upregulation of caspase 3 expression at 15 uM after 24 hrs by Western blotting; format: functional; summary of the method: as §3

SMILES: CCCCC/C=C\C/C=C\C/C=C\C/C=C\CCCC(=O)Oc1c(C(C)C)cccc1C(C)C
- IC50 (HepG2 [1]): 3.1 µM
- IC50 (MDA-MB-361 [2]): 7.21 µM
- growth inhibition (GI) (SK-MEL-1): Active
- IC50 (A549): 4.6 µM
- IC50 (HL-60): 3.9 µM
- Activity (HepG2 [3]): Dose-dependent effect
- Activity (HepG2 [4]): 24.2%
- Activity (HepG2 [5]): inactive

SMILES: CCCCC/C=C\C/C=C\C/C=C\C/C=C\CCCC(=O)Oc1ccc(C(C)C)cc1C(C)C
- IC50 (HepG2 [1]): 3.7 µM
- IC50 (MDA-MB-361 [2]): 7.5 µM
- growth inhibition (GI) (SK-MEL-1): Active
- IC50 (A549): 5.3 µM
- IC50 (HL-60): 4.4 µM
- Activity (HFL1): Toxic
- Activity (HepG2 [3]): Dose-dependent effect
- Activity (HepG2 [4]): 24.7%
- Activity (HepG2 [5]): inactive

SMILES: CCCCC/C=C\C/C=C\CCCCCCCC(=O)Oc1c(C(C)C)cccc1C(C)C
- IC50 (HepG2 [1]): 3.3 µM
- IC50 (MDA-MB-361 [2]): 2.76 µM
- IC50 (SK-MEL-1): 4.1 µM
- growth inhibition (GI) (A549): Active
- growth inhibition (GI) (HL-60): Active
- Activity (HFL1): Non-toxic
- Activity (MDA-MB-361 [6]): 0.25 nmol
- Activity (MDA-MB-361 [7]): 36.6%
- Activity (MDA-MB-361 [8]): 33.7%

SMILES: CCCCC/C=C\C/C=C\CCCCCCCC(=O)Oc1ccc(C(C)C)cc1C(C)C
- IC50 (HepG2 [1]): 4.1 µM
- IC50 (MDA-MB-361 [2]): 3.2 µM
- IC50 (SK-MEL-1): 4.9 µM
- growth inhibition (GI) (A549): Active
- growth inhibition (GI) (HL-60): Active
- Activity (HFL1): Non-toxic
- Activity (MDA-MB-361 [6]): 0.25 nmol
- Activity (MDA-MB-361 [7]): 35.2%
- Activity (MDA-MB-361 [8]): 32.6%

SMILES: COc1cccc2c1C(=O)c1c(O)c3c(c(O)c1C2=O)C[C@@](O)(C(=O)CO)C[C@@H]3O[C@H]1C[C@H](N)[C@H](O)[C@H](C)O1 [DOXORUBICIN]
- IC50 (HepG2 [1]): 2.17 µM
- IC50 (MDA-MB-361 [2]): 2.03 µM
- IC50 (SK-MEL-1): 3.09 µM
- IC50 (A549): 3.6 µM
- IC50 (HL-60): 3.14 µM
- Activity (HFL1): Non-toxic
